ChEMBL document CHEMBL1165908, “Novel benzimidazole-pyrimidine conjugates as potent antitumor agents” (Eur J Med Chem, 2010)
Counter-ions that a name gives are not always drawn.

Key:
HL-60 = experiment: Cytotoxicity against human HL60 cells after 3 days by MTT assay; assay type: functional, cell-based; settings: HL-60, 72 h
KB = experiment: Cytotoxicity against human KB cells after 3 days by MTT assay; assay type: functional, cell-based; settings: 72 h
Procedure, shortened: (§1)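 Cells grown in RPMI 1640 with 10% fetal calf serum, plated at 2 × 10^4 cells, held 12 h at 37 °C in 5% CO2, then exposed to test sample for 3 days at 37 °C. MTT added for 4 h, formazan dissolved in DMSO, absorbance read at 570 nm. IC50 taken as 50% growth inhibition relative to untreated control; each experiment run at least 3 times.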

NCI-H460 = experiment: Cytotoxicity against human NCI-H460 cells after 3 days by MTT assay; assay type: functional, cell-based; settings: NCI-H460, 72 h; procedure, shortened: as §1
SK-MEL-28 = experiment: Cytotoxicity against human SK-MEL-28 cells after 3 days by MTT assay; assay type: functional, cell-based; settings: SK-MEL-28, 72 h; procedure, shortened: as §1
[1] = Toxicity in ip dosed mouse assessed as mortality after 24 hrs; assay type: organism-based; settings: in vivo
Procedure, shortened: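 Lorke two-phase design in mice, single intraperitoneal dose per group. Phase 1: three groups of three animals, each group one dose, observed 24 h for mortality and general behaviour. Phase 2: 3–4 groups of one mouse, doses chosen from phase 1 findings, observed 24 h. LD50 taken as geometric mean of lowest lethal dose and highest non-lethal dose; reported in mg/kg.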

GOTO = experiment: Cytotoxicity against human GOTO cells after 3 days by MTT assay; assay type: functional, cell-based; settings: 72 h; procedure, shortened: as §1
SK-OV-3 = experiment: Cytotoxicity against human SKOV3 cells after 3 days by MTT assay; assay type: functional, cell-based; settings: SK-OV-3, 72 h; procedure, shortened: as §1
U-937 = experiment: Cytotoxicity against human U937 cells after 3 days by MTT assay; assay type: functional, cell-based; settings: U-937, 72 h; procedure, shortened: as §1
[2] = Cytotoxicity against human RKOp27 cells after 3 days by MTT assay; assay type: functional, cell-based; settings: RKOp27, 72 h; procedure, shortened: as §1
SF-268 = experiment: Cytotoxicity against human SF268 cells after 3 days by MTT assay; assay type: functional, cell-based; settings: SF-268, 72 h; procedure, shortened: as §1
K562 = experiment: Cytotoxicity against human K562 cells after 3 days by MTT assay; assay type: functional, cell-based; settings: K562, 72 h; procedure, shortened: as §1
G-361 = experiment: Cytotoxicity against human G361 cells after 3 days by MTT assay; assay type: functional, cell-based; settings: G-361, 72 h; procedure, shortened: as §1
NB1 = experiment: Cytotoxicity against human NB-1 cells after 3 days by MTT assay; assay type: functional, cell-based; settings: NB1, 72 h; procedure, shortened: as §1

Cc1ccc(S(=O)(=O)N2CCN(c3nc(SCc4nc5ccccc5[nH]4)nc(-c4ccccc4)c3C#N)CC2)cc1
IC50 (HL-60): 4.23 nM
IC50 (KB): 3.28 nM
IC50 (NCI-H460): 22.7 nM
IC50 (SK-MEL-28): 4.38 nM
LD50 at 24 h [1]: 345 mg/kg
IC50 (GOTO): 4.38 nM
IC50 (SK-OV-3): 4.54 nM
IC50 (U-937): 4.1 nM
IC50 [2]: 2.5 nM
IC50 (SF-268): 7.81 nM
IC50 (K562): 11.3 nM
IC50 (G-361): 4.38 nM
IC50 (NB1): 6.75 nM

Nc1ccn([C@@H]2O[C@H](CO)[C@@H](O)C2(F)F)c(=O)n1 [GEMCITABINE HYDROCHLORIDE]
IC50 (NCI-H460): 2130 nM

N#Cc1c(Nc2ccccn2)nc(SCc2nc3ccccc3[nH]2)nc1-c1ccccc1
IC50 (HL-60): 20 nM
IC50 (KB): 7.35 nM
IC50 (NCI-H460): 2.8 nM
IC50 (SK-MEL-28): 8.9 nM
LD50 at 24 h [1]: 367 mg/kg
IC50 (GOTO): 2.5 nM
IC50 (SK-OV-3): 5.81 nM
IC50 (U-937): 2.55 nM
IC50 [2]: 3.8 nM
IC50 (SF-268): 6.75 nM
IC50 (K562): 7 nM
IC50 (G-361): 8.9 nM
IC50 (NB1): 3.9 nM

N#Cc1c(-c2ccccc2)nc(SCc2nc3ccccc3[nH]2)nc1N1CCN(C(=O)c2ccc([N+](=O)[O-])cc2)CC1
IC50 (HL-60): 2.9 nM
IC50 (KB): 7.35 nM
IC50 (NCI-H460): 4.46 nM
IC50 (SK-MEL-28): 2.77 nM
LD50 at 24 h [1]: 327 mg/kg
IC50 (GOTO): 5.81 nM
IC50 (SK-OV-3): 8.62 nM
IC50 (U-937): 5.2 nM
IC50 [2]: 7.81 nM
IC50 (SF-268): 5.81 nM
IC50 (K562): 4.38 nM
IC50 (G-361): 2.4 nM
IC50 (NB1): 13.2 nM

Nc1ccn([C@@H]2O[C@H](CO)[C@@H](O)[C@@H]2O)c(=O)n1 [CYTARABINE]
IC50 (SF-268): 7680 nM

CN1CCN(c2nc(SCc3nc4ccccc4[nH]3)nc(-c3ccccc3)c2C#N)CC1
IC50 (HL-60): 2.8 nM
IC50 (KB): 2.7 nM
IC50 (NCI-H460): 2.84 nM
IC50 (SK-MEL-28): 20 nM
LD50 at 24 h [1]: 384 mg/kg
IC50 (GOTO): 3.37 nM
IC50 (SK-OV-3): 1600 nM
IC50 (U-937): 6.75 nM
IC50 [2]: 5.4 nM
IC50 (SF-268): 6.9 nM
IC50 (K562): 2.4 nM
IC50 (G-361): 14.7 nM
IC50 (NB1): 2.4 nM

N#Cc1c(Nc2nccs2)nc(SCc2nc3ccccc3[nH]2)nc1-c1ccccc1
IC50 (HL-60): 11.9 nM
IC50 (KB): 14.7 nM
IC50 (NCI-H460): 3.37 nM
IC50 (SK-MEL-28): 8.9 nM
LD50 at 24 h [1]: 349 mg/kg
IC50 (GOTO): 5.1 nM
IC50 (SK-OV-3): 5.81 nM
IC50 (U-937): 3.8 nM
IC50 [2]: 3.2 nM
IC50 (SF-268): 2.55 nM
IC50 (K562): 14.7 nM
IC50 (G-361): 11.9 nM
IC50 (NB1): 3.2 nM

N#Cc1c(-c2ccccc2)nc(SCc2nc3ccccc3[nH]2)nc1N1CCNCC1
IC50 (HL-60): 4 nM
IC50 (KB): 2.87 nM
IC50 (NCI-H460): 7.35 nM
IC50 (SK-MEL-28): 2.6 nM
LD50 at 24 h [1]: 300 mg/kg
IC50 (GOTO): 3.7 nM
IC50 (SK-OV-3): 2.63 nM
IC50 (U-937): 5.81 nM
IC50 [2]: 5.81 nM
IC50 (SF-268): 20000 nM
IC50 (K562): 4.38 nM
IC50 (G-361): 2.5 nM
IC50 (NB1): 6.75 nM

CNc1nc(SCc2nc3ccccc3[nH]2)nc(-c2ccccc2)c1C#N
IC50 (HL-60): 6.57 nM
IC50 (KB): 2.7 nM
IC50 (NCI-H460): 3.2 nM
IC50 (SK-MEL-28): 2.87 nM
LD50 at 24 h [1]: 302 mg/kg
IC50 (GOTO): 3.28 nM
IC50 (SK-OV-3): 3 nM
IC50 (U-937): 19.2 nM
IC50 [2]: 3.7 nM
IC50 (SF-268): 3.2 nM
IC50 (K562): 13.2 nM
IC50 (G-361): 12.5 nM
IC50 (NB1): 4.46 nM

N#Cc1c(Cl)nc(SCc2nc3ccccc3[nH]2)nc1-c1ccccc1
IC50 (HL-60): 4.46 nM
IC50 (KB): 3.7 nM
IC50 (NCI-H460): 3.28 nM
IC50 (SK-MEL-28): 3.28 nM
LD50 at 24 h [1]: 313 mg/kg
IC50 (GOTO): 8.62 nM
IC50 (SK-OV-3): 3.37 nM
IC50 (U-937): 4.46 nM
IC50 [2]: 4.38 nM
IC50 (SF-268): 3.2 nM
IC50 (K562): 11.3 nM
IC50 (G-361): 12.5 nM
IC50 (NB1): 2.87 nM

N#Cc1c(-c2ccccc2)nc(SCc2nc3ccccc3[nH]2)nc1N1CCN(S(=O)(=O)c2ccccc2[N+](=O)[O-])CC1
IC50 (HL-60): 2.77 nM
IC50 (KB): 4.44 nM
IC50 (NCI-H460): 3.7 nM
IC50 (SK-MEL-28): 8.9 nM
LD50 at 24 h [1]: 325 mg/kg
IC50 (GOTO): 3 nM
IC50 (SK-OV-3): 3.2 nM
IC50 (U-937): 3.28 nM
IC50 [2]: 5.6 nM
IC50 (SF-268): 3 nM
IC50 (K562): 14.7 nM
IC50 (G-361): 9.6 nM
IC50 (NB1): 2.5 nM

N#Cc1c(NN)nc(SCc2nc3ccccc3[nH]2)nc1-c1ccccc1
IC50 (HL-60): 11.9 nM
IC50 (KB): 2.55 nM
IC50 (NCI-H460): 2.6 nM
IC50 (SK-MEL-28): 3 nM
LD50 at 24 h [1]: 344 mg/kg
IC50 (GOTO): 2.68 nM
IC50 (SK-OV-3): 2.7 nM
IC50 (U-937): 3.9 nM
IC50 [2]: 2.55 nM
IC50 (SF-268): 2.77 nM
IC50 (K562): 14.7 nM
IC50 (G-361): 14.7 nM
IC50 (NB1): 5.4 nM

Cl.N=c1[nH]c(=O)[nH]c2nc(SCc3nc4ccccc4[nH]3)nc(-c3ccccc3)c12
IC50 (HL-60): 3.1 nM
IC50 (KB): 2.5 nM
IC50 (NCI-H460): 2.84 nM
IC50 (SK-MEL-28): 8.9 nM
LD50 at 24 h [1]: 346 mg/kg
IC50 (GOTO): 8.9 nM
IC50 (SK-OV-3): 3.2 nM
IC50 (U-937): 2.87 nM
IC50 [2]: 2.7 nM
IC50 (SF-268): 2.84 nM
IC50 (K562): 14.7 nM
IC50 (G-361): 3.2 nM
IC50 (NB1): 11.3 nM
